ChEMBL document CHEMBL1944509, “Methyl-monofluorination of ibuprofen selectively increases its inhibitory activity toward cyclooxygenase-1 leading to enhanced analgesic activity and reduced gastric damage in vivo” (Bioorg Med Chem Lett, 2011)
The source made the active and inactive calls. The calls are words filed in the database; no cut-off is given here.

Key:
[1] = Plasma concentration in ICR mouse at 10 mg/kg, po after 0.25 hrs by HPLC/MS/MS analysis; assay type: ADME, organism-based; parameters: dose 10 mg/kg, route oral
[2] = Oral bioavailability ICR mouse at 10 mg/kg; assay type: ADME, organism-based; settings: in vivo
How it was run: (§1)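 ICR mice given drug intravenously at 5 mg/kg or orally at 10 mg/kg. Parameters are taken from the plasma concentration–time profile: AUC(0–t), AUC(0–∞), MRT, Cmax and bioavailability.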

[3] = Drug level in ICR mouse brain at 10 mg/kg, po after 1 hr by HPLC/MS/MS analysis; assay type: ADME, organism-based; parameters: dose 10 mg/kg, route oral; settings: read-out: Drug uptake
[4] = Plasma concentration in ICR mouse at 5 mg/kg, iv after 1 hr by HPLC/MS/MS analysis; assay type: ADME, organism-based; parameters: dose 5 mg/kg, route intravenous
[5] = Mean residence time (0 to infinity) in ICR mouse at 10 mg/kg, po; assay type: ADME, organism-based; parameters: dose 10 mg/kg, route oral; settings: in vivo; how it was run: as §1
Nucleic Acid [6] = assay: Ratio of drug level in brain to plasma in ICR mouse at 5 mg/kg, iv after 0.25 hrs by HPLC/MS/MS analysis; assay type: ADME, organism-based; parameters: dose 5 mg/kg, route intravenous
[7] = Cmax in ICR mouse at 5 mg/kg, iv; assay type: ADME, organism-based; parameters: dose 5 mg/kg, route intravenous; settings: in vivo; how it was run: as §1
[8] = AUC (0 to infinity) in ICR mouse at 5 mg/kg, iv; assay type: ADME, organism-based; parameters: time infinity, dose 5 mg/kg, route intravenous; settings: plasma; how it was run: as §1
[9] = Plasma concentration in ICR mouse at 10 mg/kg, po after 0.5 hrs by HPLC/MS/MS analysis; assay type: ADME, organism-based; parameters: dose 10 mg/kg, route oral
[10] = Plasma concentration in ICR mouse at 10 mg/kg, po after 0.083 hrs by HPLC/MS/MS analysis; assay type: ADME, organism-based; parameters: dose 10 mg/kg, route oral
[11] = Drug level in ICR mouse brain at 10 mg/kg, po after 0.25 hrs by HPLC/MS/MS analysis; assay type: ADME, organism-based; parameters: dose 10 mg/kg, route oral; settings: read-out: Drug uptake
[12] = Plasma concentration in ICR mouse at 5 mg/kg, iv after 0.083 hrs by HPLC/MS/MS analysis; assay type: ADME, organism-based; parameters: dose 5 mg/kg, route intravenous
[13] = Plasma concentration in ICR mouse at 5 mg/kg, iv after 0.25 hrs by HPLC/MS/MS analysis; assay type: ADME, organism-based; parameters: dose 5 mg/kg, route intravenous
Nucleic Acid [14] = assay: Ratio of drug level in brain to plasma in ICR mouse at 10 mg/kg, po after 0.25 hrs by HPLC/MS/MS analysis; assay type: ADME, organism-based; parameters: dose 10 mg/kg, route oral
[15] = Plasma concentration in ICR mouse at 10 mg/kg, po after 1 hr by HPLC/MS/MS analysis; assay type: ADME, organism-based; parameters: dose 10 mg/kg, route oral
[16] = Drug level in ICR mouse brain at 10 mg/kg, po after 0.5 hrs by HPLC/MS/MS analysis; assay type: ADME, organism-based; parameters: dose 10 mg/kg, route oral; settings: read-out: Drug uptake
[17] = Drug level in ICR mouse brain at 5 mg/kg, iv after 1 hr by HPLC/MS/MS analysis; assay type: ADME, organism-based; parameters: dose 5 mg/kg, route intravenous; settings: read-out: Drug uptake
[18] = Tmax in ICR mouse at 10 mg/kg, po; assay type: ADME, organism-based; parameters: dose 10 mg/kg, route oral; settings: in vivo
[19] = Plasma concentration in ICR mouse at 5 mg/kg, iv after 4 hrs by HPLC/MS/MS analysis; assay type: ADME, organism-based; parameters: dose 5 mg/kg, route intravenous
[20] = AUC (0 to infinity) in ICR mouse at 10 mg/kg, po; assay type: ADME, organism-based; parameters: time infinity, dose 10 mg/kg, route oral; settings: plasma; how it was run: as §1
[21] = Plasma concentration in ICR mouse at 5 mg/kg, iv after 0.5 hrs by HPLC/MS/MS analysis; assay type: ADME, organism-based; parameters: dose 5 mg/kg, route intravenous
Rattus norvegicus [22] = assay: Antiinflammatory activity in Wistar albino rat assessed as inhibition of carrageenan-induced paw edema at 30 mg/kg intragastrically administered 1 hr before carrageenan challenge measured after 1 to 24 hrs post carrageenan challenge by plethysmometer; assay type: functional, organism-based
How it was run: (§2)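 Male Wistar albino rats, 140–160 g, eight per group, dosed i.g. as a suspension in 0.5% CMC; controls get 0.5% CMC only. 1 h later, 0.1 ml of 0.1% carrageenan in 0.9% NaCl is injected into the sub-plantar region of the right hind paw. Paw volume is read by plethysmometer hourly to 6 h and at 24 h. Inhibition (%) = (Vc − Vt)/Vc × 100 on mean volume increase; mean ± SEM.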

[23] = Plasma concentration in ICR mouse at 10 mg/kg, po after 2 hrs by HPLC/MS/MS analysis; assay type: ADME, organism-based; parameters: dose 10 mg/kg, route oral
[24] = Plasma concentration in ICR mouse at 5 mg/kg, iv after 6 hrs by HPLC/MS/MS analysis; assay type: ADME, organism-based; parameters: dose 5 mg/kg, route intravenous
[25] = Drug level in ICR mouse brain at 10 mg/kg, po after 4 hrs by HPLC/MS/MS analysis; assay type: ADME, organism-based; parameters: dose 10 mg/kg, route oral; settings: read-out: Drug uptake
[26] = Plasma concentration in ICR mouse at 10 mg/kg, po after 4 hrs by HPLC/MS/MS analysis; assay type: ADME, organism-based; parameters: dose 10 mg/kg, route oral
[27] = AUC (0 to t) in ICR mouse at 5 mg/kg, iv; assay type: ADME, organism-based; parameters: dose 5 mg/kg, route intravenous; settings: plasma; how it was run: as §1
[28] = Drug level in ICR mouse brain at 5 mg/kg, iv after 0.083 hrs by HPLC/MS/MS analysis; assay type: ADME, organism-based; parameters: dose 5 mg/kg, route intravenous; settings: read-out: Drug uptake
[29] = Drug level in ICR mouse brain at 5 mg/kg, iv after 0.5 hrs by HPLC/MS/MS analysis; assay type: ADME, organism-based; parameters: dose 5 mg/kg, route intravenous; settings: read-out: Drug uptake
[30] = Drug level in ICR mouse brain at 10 mg/kg, po after 2 hrs by HPLC/MS/MS analysis; assay type: ADME, organism-based; parameters: dose 10 mg/kg, route oral; settings: read-out: Drug uptake
[31] = Drug level in ICR mouse brain at 5 mg/kg, iv after 2 hrs by HPLC/MS/MS analysis; assay type: ADME, organism-based; parameters: dose 5 mg/kg, route intravenous; settings: read-out: Drug uptake
[32] = Tmax in ICR mouse at 5 mg/kg, iv; assay type: ADME, organism-based; parameters: dose 5 mg/kg, route intravenous; settings: in vivo
Nucleic Acid [33] = assay: Ratio of drug level in brain to plasma in ICR mouse at 5 mg/kg, iv after 0.083 hrs by HPLC/MS/MS analysis; assay type: ADME, organism-based; parameters: dose 5 mg/kg, route intravenous
[34] = Drug level in ICR mouse brain at 5 mg/kg, iv after 0.25 hrs by HPLC/MS/MS analysis; assay type: ADME, organism-based; parameters: dose 5 mg/kg, route intravenous; settings: read-out: Drug uptake
[35] = Plasma concentration in ICR mouse at 10 mg/kg, po after 6 hrs by HPLC/MS/MS analysis; assay type: ADME, organism-based; parameters: dose 10 mg/kg, route oral
[36] = AUC (0 to t) in ICR mouse at 10 mg/kg, po; assay type: ADME, organism-based; parameters: dose 10 mg/kg, route oral; settings: plasma; how it was run: as §1
[37] = Plasma concentration in ICR mouse at 5 mg/kg, iv after 2 hrs by HPLC/MS/MS analysis; assay type: ADME, organism-based; parameters: dose 5 mg/kg, route intravenous
Nucleic Acid [38] = assay: Ratio of drug level in brain to plasma in ICR mouse at 10 mg/kg, po after 1 hr by HPLC/MS/MS analysis; assay type: ADME, organism-based; parameters: dose 10 mg/kg, route oral
[39] = Drug level in ICR mouse brain at 10 mg/kg, po after 0.083 hrs by HPLC/MS/MS analysis; assay type: ADME, organism-based; parameters: dose 10 mg/kg, route oral; settings: read-out: Drug uptake
[40] = Mean residence time (0 to infinity) in ICR mouse at 5 mg/kg, iv; assay type: ADME, organism-based; parameters: dose 5 mg/kg, route intravenous; settings: in vivo; how it was run: as §1
Nucleic Acid [41] = assay: Ratio of drug level in brain to plasma in ICR mouse at 5 mg/kg, iv after 2 hrs by HPLC/MS/MS analysis; assay type: ADME, organism-based; parameters: dose 5 mg/kg, route intravenous
[42] = Cmax in ICR mouse at 10 mg/kg, po; assay type: ADME, organism-based; parameters: dose 10 mg/kg, route oral; settings: in vivo; how it was run: as §1
Rattus norvegicus [43] = assay: Antiinflammatory activity in Wistar albino rat assessed as inhibition of carrageenan-induced paw edema at 33.6 mg/kg, ig administered 1 hr before carrageenan challenge measured after 1 to 24 hrs post carrageenan challenge by plethysmometer; assay type: functional, organism-based; how it was run: as §2
Nucleic Acid [44] = assay: Ratio of drug level in brain to plasma in ICR mouse at 5 mg/kg, iv after 0.5 hrs by HPLC/MS/MS analysis; assay type: ADME, organism-based; parameters: dose 5 mg/kg, route intravenous
[45] = Plasma concentration in ICR mouse at 5 mg/kg, iv after 8 hrs by HPLC/MS/MS analysis; assay type: ADME, organism-based; parameters: dose 5 mg/kg, route intravenous

CC(C)Cc1ccc([C@H](C)C(=O)O)cc1 [DEXIBUPROFEN]
concentration at 0.25 h [1]: 33600 ng/mL
bioavailability [2]: 118%
concentration at 1 h [3]: 721 ng/g
concentration at 1 h [4]: 9960 ng/mL
MRT inf [5]: 101 min
BPR (Nucleic Acid [6]): 0.032 mL/g
Cmax [7]: 34600 ng/mL
AUC(0-inf) [8]: 34500 ng·h/mL
concentration at 0.5 h [9]: 34400 ng/mL
concentration at 0.083 h [10]: 52100 ng/mL
concentration at 0.25 h [11]: 999 ng/g
concentration at 0.083 h [12]: 34600 ng/mL
concentration at 0.25 h [13]: 19400 ng/mL
BPR (Nucleic Acid [14]): 0.029 mL/g
concentration at 1 h [15]: 24000 ng/mL
concentration at 0.5 h [16]: 1130 ng/g
concentration at 1 h [17]: 251 ng/g
Tmax [18]: 4.8 min
concentration at 4 h [19]: 927 ng/mL
AUC(0-inf) [20]: 81600 ng·h/mL
concentration at 0.5 h [21]: 19800 ng/mL
inhibition (Rattus norvegicus [22]): Active
concentration at 2 h [23]: 15800 ng/mL
concentration at 6 h [24]: 334 ng/mL
concentration at 4 h [25]: 127 ng/g
concentration at 4 h [26]: 5260 ng/mL
AUC(0-t) [27]: 33900 ng·h/mL
concentration at 0.083 h [28]: 1260 ng/g
concentration at 0.5 h [29]: 613 ng/g
concentration at 2 h [30]: 340 ng/g
concentration at 2 h [31]: 123 ng/g
Tmax [32]: 4.8 min
BPR (Nucleic Acid [33]): 0.037 mL/g
concentration at 0.25 h [34]: 598 ng/g
concentration at 6 h [35]: 1070 ng/mL
AUC(0-t) [36]: 81100 ng·h/mL
concentration at 2 h [37]: 3930 ng/mL
BPR (Nucleic Acid [38]): 0.031 mL/g
concentration at 0.083 h [39]: 1340 ng/g
MRT inf [40]: 76.8 min
BPR (Nucleic Acid [41]): 0.031 mL/g
Cmax [42]: 52100 ng/mL
inhibition (Rattus norvegicus [43]): Active
BPR (Nucleic Acid [44]): 0.032 mL/g
concentration at 8 h [45]: 354 ng/mL
